{"source": "ChEMBL document CHEMBL5036308", "about": "“Chiral Alkyl Groups at Position 3(1') of Pyropheophorbide-a Specify Uptake and Retention by Tumor Cells and Are Essential for Effective Photodynamic Therapy” (J Med Chem, 2021)", "key": {"[1]": {"assay": "Drug uptake in human HN-T1 cells assessed as drug internalization at 1600 nM incubated for 24 hrs in presence of 10% fetal bovine serum measured after 24 hrs chase period by fluorescent microscopy", "type": "ADME, cell-based", "settings": "hnt1, 24 h, 1.6 µM"}, "[2]": {"assay": "Drug uptake in human HN-143-T-EC cells assessed as drug retention in mitochondria measured after 72 hrs chase period by fluorescent microscopy", "type": "ADME"}, "[3]": {"assay": "Drug uptake in human HN-143 T-EC cells assessed as slow release by measuring drug retention at 1600 nM incubated for 24 hrs in presence of 10% fetal bovine serum measured after 48 hrs chase period by fluorescent microscopy imaging based analysis", "type": "ADME, cell-based", "settings": "1.6 µM", "method_in_brief": "(§1)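 Cells incubated 24 h in medium with 10% serum and 1600 nM PS, then chased in PS-free medium for up to 72 h with daily medium changes. Cellular PS was measured daily by fluorescence microscopy; net fluorescence intensity per full image frame was quantified in arbitrary units.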"}, "[4]": {"assay": "Photoreactivation in human HN-85 T-EC cells at 100 to 400 nM in presence of 10% fetal bovine serum under 3 J/cm^2 light for 9 mins measured after 24 hrs by Western blotting analysis", "settings": "0.15 h, 0.4 µM"}, "[5]": {"assay": "Drug uptake in human HN-143-T-EC cells assessed as drug retention in endoplasmic reticulum measured after 72 hrs by fluorescent microscopy", "type": "ADME, cell-based"}, "[6]": {"assay": "Drug uptake in human HN-85 T-EC cells assessed as drug retention at 1600 nM incubated for 24 hrs in presence of 10% fetal bovine serum measured after 24 hrs chase period by fluorescent microscopy", "type": "ADME, cell-based", "settings": "1.6 µM"}, "[7]": {"assay": "Drug uptake in human HN-143 T-EC cells assessed as drug retention at 1600 nM incubated for 24 hrs in presence of 10% fetal bovine serum measured after 72 hrs chase period by fluorescent microscopy imaging based analysis", "type": "ADME, cell-based", "settings": "1.6 µM", "method_in_brief": "as §1"}, "HN-143 T-EC": {"tested_on": "HN-143 T-EC", "assay": "Binding affinity to human HN-143 T-EC cell membrane surface measured at 1600 nM incubated for 30 min", "type": "tissue-based"}, "FaDu-124": {"tested_on": "FaDu-124", "assay": "Binding affinity to human FaDu-124 cell membrane surface measured at 1600 nM incubated for 30 mins at 0 degC", "type": "tissue-based", "method_in_brief": "(§2)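 FaDu-124 cells, 30 min on ice in serum-free DMEM with 1600 nM PS, then cell-associated fluorescence imaged. For diffusion into cells, cultures were then held 30 min at 37°C in fresh serum-free medium and imaged again.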"}, "HNT1": {"tested_on": "HNT1", "assay": "Binding affinity to human HNT1 cell plasma membrane with CFSE-labeled HN-87 T-Fb assessed as drug retention at 1600 nM incubated for 24 hrs in presence of 10% fetal bovine serum measured after 24 hrs chase period by fluorescent microscopy", "type": "cell membranes", "method_in_brief": "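HNT1 cells (p 72) co-cultured on collagen-1 with CFSE-stained HN-87 T-Fb fibroblasts (added to 24 h-old tumor cultures, grown 3–7 days to confluence). Treated 24 h with DMEM + 10% FBS and 1600 nM PS, chased 24 h in DMEM + 10% FBS, then fluorescence imaged under identical conditions.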"}, "TEC1-2": {"tested_on": "TEC1-2", "assay": "Binding affinity to human TEC1-2 cell plasma membrane assessed as drug retention at 1600 nM incubated for 24 hrs in presence of 10% fetal bovine serum measured after 48 hrs chase period by fluorescent microscopy", "type": "cell membranes"}, "[8]": {"assay": "Drug uptake in human HNT1 cells assessed as drug retention at 1600 nM incubated for 24 hrs in presence of 10% fetal bovine serum measured after 24 hrs chase period by fluorescent microscopy", "type": "ADME, cell-based", "settings": "hnt1, 24 h, 1.6 µM"}, "[9]": {"assay": "Drug uptake in human HN-143 T-EC cells assessed as drug retention at 1600 nM incubated for 24 hrs in presence of 10% fetal bovine by fluorescent microscopy imaging based analysis", "type": "ADME, cell-based", "settings": "1.6 µM", "method_in_brief": "as §1"}, "[10]": {"assay": "Drug uptake in human FaDu-124 cell membrane assessed as drug internalization at 1600 nM incubated for 30 mins at 37 degC", "type": "ADME, cell-based", "settings": "fadu-124, 0.5 h, 1.6 µM", "method_in_brief": "as §2"}, "[11]": {"assay": "Solubility of the compound", "type": "physicochemical"}}, "note": "Calls of active or inactive are those of the source. The calls are words filed in the database; no cut-off is given here."}
{"smiles": "CCCCc1c(C)c2cc3nc(c4c5[nH]c(cc6nc(cc1[nH]2)C(C)=C6CC)c(C)c5C(=O)C4)[C@@H](CCC(=O)OC)C3C", "note": "(some centres not stated)", "values": [{"measurement": "Drug uptake", "setting": "[1]", "result": "Active"}]}
{"smiles": "CCCCc1c(C)c2cc3nc(c4c5[nH]c(cc6nc(cc1[nH]2)C(C)=C6CC)c(C)c5C(=O)C4)[C@@H](CCC(=O)O)C3C", "note": "(some centres not stated)", "values": [{"measurement": "Drug uptake", "setting": "[1]", "result": "Active"}]}
{"smiles": "CCCCC(C)OC(C)c1c(C)c2cc3nc(c4c5[nH]c(cc6nc(cc1[nH]2)C(C)=C6CC)c(C)c5C(=O)C4)[C@@H](CCC(=O)OC)C3C", "note": "(some centres not stated)", "values": [{"measurement": "Drug uptake", "setting": "[2]", "result": "Active"}, {"measurement": "Drug uptake", "setting": "[3]", "result": "Active"}, {"measurement": "Drug metabolism", "setting": "[4]", "result": "Metabolite_Detected"}, {"measurement": "Drug uptake", "setting": "[5]", "result": "Active"}, {"measurement": "Drug uptake", "setting": "[6]", "result": "Not Active"}, {"measurement": "Drug uptake", "setting": "[7]", "result": "Active"}]}
{"smiles": "CCCCCCOCc1c(C)c2cc3nc(c4c5[nH]c(cc6nc(cc1[nH]2)C(C)=C6CC)c(C)c5C(=O)C4)[C@@H](CCC(=O)O)C3C", "note": "(some centres not stated)", "values": [{"measurement": "Activity", "setting": "HN-143 T-EC", "result": "Active"}]}
{"smiles": "C=Cc1c(C)c2cc3nc(c4c5[nH]c(cc6nc(cc1[nH]2)C(C)=C6CC)c(C)c5C(=O)C4)[C@@H](CCC(=O)O)C3C", "note": "(some centres not stated)", "values": [{"measurement": "Activity", "setting": "FaDu-124", "result": "inactive"}]}
{"smiles": "CCCCC(C)OCc1c(C)c2cc3nc(c4c5[nH]c(cc6nc(cc1[nH]2)C(C)=C6CC)c(C)c5C(=O)C4)[C@@H](CCC(=O)OC)C3C", "note": "(some centres not stated)", "values": [{"measurement": "Activity", "setting": "HNT1", "result": "inactive"}, {"measurement": "Activity", "setting": "TEC1-2", "result": "inactive"}]}
{"smiles": "CCCCC(C)OC(C)c1c(C)c2cc3nc(c4c5[nH]c(cc6nc(cc1[nH]2)C(C)=C6CC)c(C)c5C(=O)C4)[C@@H](CCC(=O)O)C3C", "note": "(some centres not stated)", "values": [{"measurement": "Drug uptake", "setting": "[8]", "result": "Active"}, {"measurement": "Drug uptake", "setting": "[2]", "result": "Active"}, {"measurement": "Drug uptake", "setting": "[9]", "result": "Active"}, {"measurement": "Drug uptake", "setting": "[5]", "result": "Active"}, {"measurement": "Activity", "setting": "HN-143 T-EC", "result": "Active"}, {"measurement": "Drug uptake", "setting": "[6]", "result": "Not Active"}, {"measurement": "Drug uptake", "setting": "[7]", "result": "Active"}]}
{"smiles": "CCCCCCOC(C)c1c(C)c2cc3nc(c4c5[nH]c(cc6nc(cc1[nH]2)C(C)=C6CC)c(C)c5C(=O)C4)[C@@H](CCC(=O)OC)C3C", "note": "(some centres not stated)", "values": [{"measurement": "Drug uptake", "setting": "[2]", "result": "Active"}, {"measurement": "Drug uptake", "setting": "[10]", "result": "Active"}, {"measurement": "Drug uptake", "setting": "[5]", "result": "Active"}, {"measurement": "Drug uptake", "setting": "[7]", "result": "Active"}, {"measurement": "Activity", "setting": "FaDu-124", "result": "Active"}]}
{"smiles": "CCCCCCCCc1c(C)c2cc3nc(c4c5[nH]c(cc6nc(cc1[nH]2)C(C)=C6CC)c(C)c5C(=O)C4)[C@@H](CCC(=O)O)C3C", "note": "(some centres not stated)", "values": [{"measurement": "solubility", "setting": "[11]", "result": "Soluble"}, {"measurement": "Drug uptake", "setting": "[9]", "result": "Not Active"}, {"measurement": "Drug uptake", "setting": "[7]", "result": "Active"}]}
